# Published values of several laboratories.
SMILES,target or system,observed,technique,strain,time,measurement,result
NNC(=O)c1ccncc1,Mycobacterium kansasii,microbial growth,broth dilution,DSM44162,7 days,MIC,4 µg/mL
COc1cc2ncnc(Nc3ccc4c(c3)/C(=C/c3ccccc3)C(=O)N4C)c2cc1OC,B16,cell growth or viability,MTT,,,IC50,1.53 µM
Cc1[nH]c(C(=O)Nc2ccc(C(=O)NCc3n[nH]c(=O)o3)cc2N2CCNCC2)c(Cl)c1Cl.Cl,Acinetobacter baumannii,microbial growth,broth dilution,ATCC19606,,MIC,> 32 µg/mL
O=C(O)c1cn(C2CC2)c2cc(N3CCNCC3)c(F)cc2c1=O,Acinetobacter baumannii,microbial growth,,ATCC19606,,MIC,8 µM
O=C(O)c1cn(C2CC2)c2cc(N3CCNCC3)c(F)cc2c1=O,Acinetobacter baumannii,microbial growth,broth dilution,ATCC19606,,MIC,2 µM
C=CC(=O)NC1CCN(c2ncc3ncnc(Nc4ccc(Oc5ccc6c(c5)ncn6C)c(C)c4)c3n2)CC1,Capan-2,cell growth or viability,,,,EC50,0.0361 µM
Cc1nc(N(Cc2ccccc2)c2ccc3c(c2)/C(=C/c2ccccc2)C(=O)N3Cc2ccccc2)c2ccccc2n1 (mixture of isomers),B16,cell growth or viability,MTT,,,IC50,0.2 µM
O=C(O)c1cn(C2CC2)c2cc(N3CCNCC3)c(F)cc2c1=O,Mycobacterium kansasii,microbial growth,broth dilution,DSM44162,7 days,MIC,1 µg/mL
COc1cc2ncnc(N(C)c3ccc4c(c3)/C(=C/c3ccccc3)C(=O)N4C)c2cc1OC (mixture of isomers),B16,cell growth or viability,MTT,,,IC50,8.07 µM
Cl.N[C@H]1CCN(c2cc(C(=O)NCC(=O)O)ccc2NC(=O)c2cc(Br)c(Br)[nH]2)C1,Acinetobacter baumannii,microbial growth,broth dilution,ATCC19606,,MIC,> 32 µg/mL
